# Only some compounds are listed: those with a hit (about 3.7% of all), similar ones and a draw of the others.
# TAAR1 ag: human TAAR1 agonism | Q96RJ0 | CHO RD-HGA16 TAAR1, Fluo-8 calcium fluorescence; vehicle wells 0%, saturating PEA agonist 100% | activation, % at 3 µM | actives 0.99% (n = 360,000) | AID 624467;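 active means activation above the mean activation of all test compounds in the run plus 3 SD, cut at about 38% in these data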
# Target sequence (Q96RJ0 whole entry, looked up): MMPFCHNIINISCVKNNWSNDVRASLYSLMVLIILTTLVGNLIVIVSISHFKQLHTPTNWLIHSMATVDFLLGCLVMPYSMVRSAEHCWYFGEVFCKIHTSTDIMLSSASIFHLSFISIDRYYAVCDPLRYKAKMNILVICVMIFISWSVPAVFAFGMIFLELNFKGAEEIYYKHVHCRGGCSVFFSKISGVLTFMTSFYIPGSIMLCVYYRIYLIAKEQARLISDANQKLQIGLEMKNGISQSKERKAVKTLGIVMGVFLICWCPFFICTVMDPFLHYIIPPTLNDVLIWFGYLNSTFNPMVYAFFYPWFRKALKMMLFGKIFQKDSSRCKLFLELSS
#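 Test system: RD-HGA16 (CHO) cells co-expressing Gα16 and hTAAR1 | Doses: Single dose, 3 µM | Schedule: 17-24 h seeding, 75 min 37 °C dye, 30 min RT | Evaluation: % activation from peak over basal fluorescence ratio, DMSO-to-PEA scaled | Technique: Kinetic Fluo-8 calcium fluorescence | Benchmarks: Low control DMSO, high control PEA (EC100)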
# TAAR1 antag: human TAAR1 antagonism. actives 1.5% (n = 360,000). CHO RD-HGA16 TAAR1, Fluo-8 calcium fluorescence, antagonist. inhibition, % at 3 µM. Q96RJ0;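 active means inhibition above a per-plate cutoff, the mean inhibition of test compounds on that plate plus 3 SD, cut at about 49% in these data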
#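 Test system: RD-HGA16 CHO cells with stable hTAAR1 and Gα16 / Probe or stimulus: EC80 β-phenethylamine stimulus / Times: seeding 17-24 h prior, 75-min 37 °C, 30-min RT dye loading / Detection: Fluo-8 calcium-sensitive fluorescence / Read-out basis: % inhibition scaled between DMSO and EC80 PEA controls / Repeats: singlicate, one well per test compound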
# HCV NS3 hel inh: HCV NS3 helicase inhibition; NS3 helicase DNA unwinding, Cy5 molecular beacon fluorescence; inhibition, % at 10.9 µM; actives 0.56% (n = 290,000); AID 1800;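 active means inhibition above the mean of all tested compounds plus 3 SD, set per campaign, cut at about 35% in these data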
#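 assay system = NS3 helicase fragment of HCV | buffer or medium = MOPS pH 6.5, MgCl2, DTT, Tween20, BSA | timing = 60 min unwinding reaction at 25 °C after ATP addition | signal = Cy5 beacon fluorescence read at start and 1 h | read-out basis = % inhibition of unwinding | control set = low DMSO, high thioflavine S at 110 µM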
# rCAG RNA binder: molecules binding r(CAG) RNA repeats; AID 651821; inhibition, % at 3 µM; actives 1.3% (n = 370,000); r(CAG) RNA repeat, TO-PRO-1 dye displacement fluorescence;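 active means inhibition above the plate cutoff, the mean of all test compounds on that plate plus 3 SD, cut at about 35% in these data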;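 further: higher means more dye released from RNA so lower well fluorescence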
# core dimer inh: blocks dimerization of HCV core protein. TR-FRET GST/Flag-core106 dimerization, 1536-well. inhibition, % at 5 µM. actives 0.33% (n = 300,000). AID 1899;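 active means inhibition above the mean of all tested compounds plus 3 SD, set per screening campaign, cut at about 45% in these data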
#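 Assay system: tagged HCV core106 pair (GST and Flag); medium: KF-containing HEPES buffer, pH 7.45, DTT, CHAPS, BSA; also added: Eu donor and XL665 acceptor anti-tag antibodies; dosing: 5 µM single dose; timing: compound-protein-antibody incubation 4 h at 22.5 °C; signal: TR-FRET 671 and 617 nm emission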
# rCAG binder conf: r(CAG) RNA repeat binding, confirmation; shares compounds with rCAG RNA binder; TO-PRO-1 dye displacement fluorescence; actives 70% (n = 4,300); inhibition, % at 3 µM;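 active means inhibition above a per-plate cutoff, the mean inhibition of sample wells plus 3 SD, cut at about 35% in these data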;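 further: loss of TO-PRO-1 fluorescence as compound displaces dye from 1x1 AA loop RNA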
# dCAG dye counter: disrupts DNA CAG TO-PRO-1 complex, flagging rCAG hits; inhibition, % at 3 µM; d(CAG) DNA oligo TO-PRO-1 dye displacement, fluorescence; shares compounds with rCAG RNA binder; actives 94% (n = 4,300);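 active means inhibition above its plate's cutoff, the mean test-well inhibition plus 3 SD, cut at about 4.8% in these data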;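 further: hits displace the dye from DNA and so lower well fluorescence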
# DNA CAG DR: DNA CAG dye complex inhibition, dose response counter-screen; shares compounds with rCAG RNA binder; IC50, µM; actives 20% (n = 250); DNA CAG/GTC duplex TO-PRO-1 dye displacement fluorescence; in the data active means IC50 below about 10 µM
# Numbers stand for hits; . = inactive; / = no result shown.
SMILES,TAAR1 ag,TAAR1 antag,HCV NS3 hel inh,rCAG RNA binder,core dimer inh,rCAG binder conf,dCAG dye counter,others
Cc1cc(C)nc(NS(=O)(=O)c2ccc(NC(=O)c3cc(-c4ccccc4)nc4ccccc34)cc2)n1,.,.,.,49,.,62,25,
Cc1ccc(C)c2c1[nH]c1ccc([N+](=O)[O-])cc12,.,.,.,40,.,.,14,
N#Cc1ccc(CC(=O)c2ccccc2)[nH]c1=O,.,.,/,35.4,/,.,.,
COc1ccc2oc(C(=O)Nc3ccccc3N3CCOCC3)c(C)c2c1,.,.,/,.,.,/,/,
COc1cccc(NC(=S)N(Cc2ccc(Cl)cc2)Cc2ccc(C(=O)O)cc2)c1,.,.,.,53,.,42,11,
O=C(Cc1ccccc1)NNc1c2ccccc2nc2ccccc12,.,.,.,.,.,/,/,
N/C(=N\c1nc2ccccc2o1)NC(=O)c1ccccc1F,.,.,.,.,.,/,/,
S=c1[nH]nc(-c2ccc(Cl)cc2)n1/N=C/C=C/c1ccco1,.,.,.,37,.,35,13,
CCCCCCCCN1C(=O)[C@@H](CC(=O)NCCc2ccccc2OC)C[C@@]2(C(=O)OC)C1=C[C@H](C(C)C)O[C@@H]2C1CC1,/,/,/,.,/,/,/,
Cc1ccc(C(=O)N/N=C(/CC(=O)c2cccs2)C(F)(F)F)cc1,.,.,.,45.4,.,.,7.6,
Cc1cc(/C=C2\SC(=S)NC2=O)c(C)n1C,.,.,.,51,.,.,7.9,
c1ccc(CCc2ccccc2-c2nc(-c3cccnc3)no2)cc1,.,.,.,.,.,/,/,
COC(=O)c1cccc(NC(=O)Nc2ccc(Cl)c(Cl)c2)c1,.,.,.,.,.,/,/,
O=C(Nc1cccc(C(F)(F)F)c1)c1cccc(NS(=O)(=O)c2ccc(O)c(C(=O)O)c2)c1,.,.,.,79.2,.,62.2,23.7,
Cc1ccc(-n2c(=S)sc3c(=O)n(-c4ccccc4F)c(SCC(=O)O)nc32)cc1C,.,.,.,47,.,46,13,
COc1cccc(NC(=O)Nc2nnc(Cc3ccccc3)s2)c1,.,.,.,41,.,.,15,
COc1cccc(C(=O)Nc2ccccc2)c1,.,.,.,.,.,/,/,
O=C(O)c1cc(OCc2ccccc2)cc(OCc2ccccc2)c1,.,.,.,43,.,40,8.0,
COc1cccc(CC(=O)N(Cc2ccccc2)c2ccccc2C(=O)Nc2cc(OC)ccc2OC)c1,/,/,/,.,/,/,/,
CCc1nnc(NS(=O)(=O)c2ccc(NC(=O)c3cc(Cl)ccc3Cl)cc2)s1,.,.,.,54,.,36,11,
Cc1ccc(/C=c2\s/c(=C(/C#N)C(=O)N3CCCC3)n(Cc3ccco3)c2=O)s1,.,.,.,34.6,.,.,10.2,
NC(=O)c1nsc(C(=O)N(Cc2cccnc2)C(C(=O)NCc2ccccc2)c2ccc(O)cc2)c1N (stereo not drawn),.,.,.,.,.,/,/,
COc1ccc(Cl)cc1Nc1nc(-c2sc(NC(=O)CC(C)C)nc2C)cs1,.,.,.,36,.,.,14,
O=C(Nc1nc2ncccn2c1-c1ccc(F)c(F)c1)c1ccccc1,/,/,/,.,/,/,/,
CCc1nnc(NS(=O)(=O)c2ccc(N/C=C/C(=O)c3ccc(C)cc3)cc2)s1,.,.,.,50,.,72,34,DNA CAG DR=9.6
SMILES,TAAR1 ag,TAAR1 antag,HCV NS3 hel inh,rCAG RNA binder,core dimer inh,rCAG binder conf,dCAG dye counter,others
Cc1ccc(-n2c(C)cc(/C=N/NC(=O)c3ccncc3)c2C)cc1,.,.,.,.,.,/,/,
O=C(NC(=S)Nc1sc2c(c1C(=O)O)CCCC2)c1ccccc1,.,.,.,72,.,56,20,
Cc1ccc(S(=O)(=O)N2[C@@H](c3ccc(F)cc3)C(C(=O)O)=CC[C@H]2c2ccc(C(C)C)cc2)cc1,.,.,/,82,.,80,44,
COc1ccc(CNC(=O)c2nnn(Cc3ccc(OC)cc3)c2N)cc1,.,.,.,.,.,/,/,
O=C(Nc1sc2c(c1C(=O)O)CCC2)c1cccc(Cl)c1,.,.,.,74,.,53,15,
CC(C)CN1C[C@@H]2CSCCS(=O)(=O)N2C1=O,/,/,/,.,/,/,/,
O=C(Nc1ccccc1C(=O)O)c1cccc(S(=O)(=O)Nc2ccc(Br)cc2)c1,.,.,.,80.5,.,57.7,20.5,
CCN1CCCCC(NC(=O)c2ccc(F)cc2)C1=O (stereo not drawn),/,/,/,.,/,/,/,
CC1(C(=O)NS(=O)(=O)c2cccc(C#N)c2)CCN1C(=O)Cc1ccc(-c2ccccc2)cc1 (stereo not drawn),.,.,/,41,/,44,11,
CCOc1ccccc1C=C1SC(=S)N(CC)C1=O,.,.,/,.,/,/,/,
CCOC(=O)[C@@]12CN(C(=O)OC(C)(C)C)CC=C1N(Cc1ccc(OC)cc1)C(=O)[C@H]2CC(=O)NCCCN1CCCC1=O,/,/,/,.,/,/,/,
Cc1ccc2[nH]c3c(c2c1)CCc1cn[nH]c1-3,.,.,.,46.9,.,.,5.0,
O=S(=O)(O)c1cc(O)ccc1O,.,.,/,.,.,/,/,
COc1ccc(Cc2nnc(NC(=O)Nc3cccc(OC)c3)s2)cc1,.,.,.,42,.,40,17,
Cc1cccc(C(=O)Nc2nc3ncccn3c2-c2ccccc2)c1,/,/,/,.,/,/,/,
CCCOc1ccc(C(CC(=O)O)NC(=O)c2sc3ccccc3c2Cl)cc1 (stereo not drawn),.,.,.,53,.,42,9.9,
Cc1cc(Cl)ccc1Oc1ccc(C(N)=O)cc1[N+](=O)[O-],.,.,.,.,.,/,/,
COc1ccc(-c2ccc3c(n2)CCCN3S(=O)(=O)c2ccc(F)cc2)cc1,.,.,/,.,/,/,/,
Cc1ccccc1NS(=O)(=O)c1cccc(C(=O)Nc2cccc(C(=O)O)c2)c1,.,.,.,.,.,/,/,
CCc1nnc(NS(=O)(=O)c2ccc(NC(=O)CCC(=O)O)cc2)s1,.,.,.,.,.,/,/,
Cc1ccc(C(=O)Nc2nnc(NC(=S)Nc3ccccc3)s2)cc1,.,.,.,69.8,.,39.3,30.2,
O=c1[nH]n2c(=O)c3c([nH]c2c1N=Nc1cccc(Cl)c1)CCCC3,.,.,.,75.0,.,85.0,47.8,
